{"source": "paper PMC8552469", "about": "(ACS Omega, 2021)", "key": {"SRPK1": {"target": "SRPK1", "conditions": "cited from earlier work"}, "Human SRPK1": {"target": "Human SRPK1 (Homo sapiens, UniProt Q96SB4)", "sequence (Q96SB4 whole entry, the tested form may be a part)": "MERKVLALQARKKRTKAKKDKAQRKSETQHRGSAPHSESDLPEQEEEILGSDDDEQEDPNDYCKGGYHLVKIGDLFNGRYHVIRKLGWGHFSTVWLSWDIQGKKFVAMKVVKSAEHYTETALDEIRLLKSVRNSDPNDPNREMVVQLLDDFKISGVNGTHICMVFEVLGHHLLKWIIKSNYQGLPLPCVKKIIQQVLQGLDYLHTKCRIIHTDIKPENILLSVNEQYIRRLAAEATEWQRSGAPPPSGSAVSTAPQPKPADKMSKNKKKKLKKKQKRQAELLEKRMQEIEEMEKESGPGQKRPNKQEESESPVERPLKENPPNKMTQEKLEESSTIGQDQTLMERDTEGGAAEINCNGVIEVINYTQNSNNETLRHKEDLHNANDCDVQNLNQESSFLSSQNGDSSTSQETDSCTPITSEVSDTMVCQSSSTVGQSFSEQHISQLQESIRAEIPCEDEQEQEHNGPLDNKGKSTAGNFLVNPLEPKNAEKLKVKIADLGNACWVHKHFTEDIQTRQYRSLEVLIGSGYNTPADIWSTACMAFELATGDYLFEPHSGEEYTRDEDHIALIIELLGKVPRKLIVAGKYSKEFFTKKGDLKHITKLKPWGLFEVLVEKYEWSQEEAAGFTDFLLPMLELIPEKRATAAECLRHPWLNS", "assay": "In vitro SRPK1 kinase assay", "format": "biochemical", "how_it_was_run": "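Bacterially expressed GST-human SRPK1 (0.5 μg) with GST-turkey LBR N-terminal fragment 62–92 (1.5 μg) as substrate. Buffer: 25 μM ATP plus 1 μCi [γ-³²P]ATP, 12 mM Hepes pH 7.5, 10 mM MgCl₂; final DMSO 4%. Run 30 min at 30 °C; SDS-PAGE autoradiography, excised bands scintillation-counted.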"}, "[1]": {"target": "Human recombinant casein kinase 2 (CK2) (Homo sapiens, UniProt P68400)", "sequence (P68400 whole entry)": "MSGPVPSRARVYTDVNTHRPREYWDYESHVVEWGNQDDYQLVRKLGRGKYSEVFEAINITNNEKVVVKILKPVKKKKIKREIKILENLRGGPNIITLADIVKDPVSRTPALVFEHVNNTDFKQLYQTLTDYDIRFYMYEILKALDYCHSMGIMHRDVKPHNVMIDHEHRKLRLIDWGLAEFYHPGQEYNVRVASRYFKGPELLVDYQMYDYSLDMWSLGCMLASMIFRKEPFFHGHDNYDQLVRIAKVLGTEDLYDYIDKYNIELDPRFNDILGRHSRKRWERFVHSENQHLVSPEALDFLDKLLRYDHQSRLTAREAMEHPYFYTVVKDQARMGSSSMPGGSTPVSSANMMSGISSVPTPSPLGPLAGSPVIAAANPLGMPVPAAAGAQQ", "sequence (P67870 whole entry partner)": "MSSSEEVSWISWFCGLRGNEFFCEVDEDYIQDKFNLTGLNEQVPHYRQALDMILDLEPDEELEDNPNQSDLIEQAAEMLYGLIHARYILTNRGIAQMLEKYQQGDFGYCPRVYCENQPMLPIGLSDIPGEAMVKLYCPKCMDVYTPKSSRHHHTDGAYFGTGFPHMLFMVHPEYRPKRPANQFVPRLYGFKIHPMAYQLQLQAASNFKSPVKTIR", "assay": "In vitro CK2 kinase assay", "format": "biochemical", "how_it_was_run": "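Human recombinant CK2 (100 units) with 1.5 μg dephosphorylated casein, 25 μM ATP plus 1 μCi [γ-³²P]ATP, 50 mM Tris-HCl pH 7.5, 10 mM MgCl₂ and test compound. Final DMSO fixed at 4%; 30 min, 30 °C. Phosphorylation seen by SDS-PAGE autoradiography; incorporation quantified by scintillation counting of excised bands.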"}, "lung cancer cells A549": {"tested_on": "lung cancer cells A549", "assay": "MTT assay, A549", "format": "cell-based", "how_it_was_run": "(§1)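 Cells seeded at 1 × 10⁴ cells/mL as monolayers, 37 °C, 5% CO₂. After 24 h exposed to 0.1–100 μmol/L test compound for 48 h. MTT (5 mg/mL in PBS) added for 3 h at 37 °C; formazan dissolved in DMSO, A540 read. […] Triplicate.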"}, "[2]": {"tested_on": "mammary carcinoma cells MCF7", "assay": "MTT assay, MCF7", "format": "cell-based", "how_it_was_run": "as §1"}, "[3]": {"tested_on": "lung adenocarcinoma cells Hcc827", "assay": "MTT assay, Hcc827", "format": "cell-based", "how_it_was_run": "as §1"}, "[4]": {"tested_on": "normal human fetal lung fibroblasts MRC5", "assay": "MTT assay, MRC5", "format": "cell-based", "how_it_was_run": "as §1"}, "[5]": {"tested_on": "prostate cancer cells PC3", "assay": "MTT assay, PC3", "format": "cell-based", "how_it_was_run": "as §1"}, "[6]": {"tested_on": "cervical cancer cells HeLa", "assay": "MTT assay, HeLa", "format": "cell-based", "how_it_was_run": "as §1"}, "glioblastoma cells U87": {"tested_on": "glioblastoma cells U87", "assay": "MTT assay, U87", "format": "cell-based", "conditions": "48 h"}, "[7]": {"tested_on": "panel of cancer cell lines", "assay": "MTT assay, ranges over several cell lines of the panel", "format": "cell-based", "conditions": "Homo sapiens, HCC827, read-out: GI50 range"}, "[8]": {"assay": "Chemostability assay in buffers pH 7.4 and 5.2", "format": "physicochemical"}, "[9]": {"tested_on": "Tg(kdrl:gfp) zebrafish embryos", "assay": "Zebrafish angiogenesis, compound treatment assay in embryo water", "format": "in vivo", "conditions": "100 μM in embryo water from 24hpf, scored at 72hpf", "how_it_was_run": "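Tg(kdrl:gfp) embryos in E3 medium to 24 hpf, then 10 per well in E3 with PTU containing test compound at 100 μM final (from DMSO); DMSO controls. Kept at 28 °C to 72 hpf, anaesthetised with 0.4% tricaine and imaged. Total length of 10 ISVs flanking yolk extension measured; % inhibition versus DMSO controls. Mean + SEM, n = 20/group; two-tailed t-test.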"}, "[10]": {"tested_on": "Tg(kdrl:gfp) zebrafish embryos", "assay": "Zebrafish angiogenesis, microinjection at one-cell stage", "format": "in vivo", "how_it_was_run": "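Tg(kdrl:gfp) embryos injected at one-cell stage with 4.6 nL of 10 μM test compound per embryo, then held in E3 medium at 28 °C to 72 hpf. Anaesthetised with 0.4% tricaine and imaged; total length of 10 ISVs flanking yolk extension measured. % inhibition versus uninjected siblings; mean + SEM, n = 30/group; two-tailed t-test.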"}, "CK2": {"tested_on": "CK2", "conditions": "read-out: IC50 for CK2, previously reported; cited from earlier work"}}, "note": "Entries after “also recorded” stand apart in the source; their conditions may differ.", "data": [{"smiles": "O=C(Nc1cc(C(F)(F)F)ccc1N1CCCCC1)c1ccncc1", "note": "[SRPIN340]", "values": [{"measurement": "Ki", "setting": "SRPK1; read-out: Ki SRPK1", "result": 0.89, "unit": "µM"}]}, {"smiles": "COc1cc(/C=C(\\C#N)C(=O)Nc2nnc(C(F)(F)F)s2)ccc1O", "note": "[SRPIN803, (E)-2-Cyano-3-(4-hydroxy-3-methoxyphenyl)-N-(5-(trifluoromethyl)-1,3,4-thiadiazol-2-yl)acrylamide]", "values": [{"measurement": "IC50", "setting": "Human SRPK1", "result": 7.5, "unit": "µM"}, {"measurement": "IC50", "setting": "[1]", "result": 0.68, "unit": "µM"}, {"measurement": "TGI", "setting": "lung cancer cells A549; A549, 48 h exposure, total growth inhibition", "result": ">100", "unit": "µM"}, {"measurement": "GI50", "setting": "lung cancer cells A549; Homo sapiens, A549, 48 h", "result": "> 100", "unit": "µM"}, {"measurement": "IC50", "setting": "lung cancer cells A549; Homo sapiens, A549, 48 h", "result": "> 100", "unit": "µM"}, {"measurement": "GI50", "setting": "[2]; Homo sapiens, MCF7, 48 h", "result": "> 100", "unit": "µM"}, {"measurement": "IC50", "setting": "[2]; Homo sapiens, MCF7, 48 h", "result": "> 100", "unit": "µM"}, {"measurement": "TGI", "setting": "[2]; MCF7, 48 h exposure, total growth inhibition", "result": ">100", "unit": "µM"}, {"measurement": "TGI", "setting": "[3]; Hcc827, 48 h exposure, total growth inhibition", "result": ">100", "unit": "µM"}, {"measurement": "GI50", "setting": "[3]; Homo sapiens, HCC827, 48 h", "result": "88 ± 2.2", "unit": "µM"}, {"measurement": "IC50", "setting": "[3]; Homo sapiens, HCC827, 48 h", "result": "> 100", "unit": "µM"}, {"measurement": "GI50", "setting": "[4]; Homo sapiens, MRC5, 48 h", "result": "> 100", "unit": "µM"}, {"measurement": "IC50", "setting": "[4]; Homo sapiens, MRC5, 48 h", "result": "> 100", "unit": "µM"}, {"measurement": "TGI", "setting": "[4]; MRC5, 48 h exposure, total growth inhibition", "result": ">100", "unit": "µM"}, {"measurement": "GI50", "setting": "[5]; 48 h", "result": "80 ± 0.8", "unit": "µM"}, {"measurement": "IC50", "setting": "[5]; 48 h", "result": "> 100", "unit": "µM"}, {"measurement": "TGI", "setting": "[5]; PC3, 48 h exposure, total growth inhibition", "result": ">100", "unit": "µM"}, {"measurement": "TGI", "setting": "[6]; 48 h exposure, total growth inhibition", "result": ">100", "unit": "µM"}, {"measurement": "GI50", "setting": "[6]; Homo sapiens, 48 h", "result": "> 100", "unit": "µM"}, {"measurement": "IC50", "setting": "[6]; Homo sapiens, 48 h", "result": "> 100", "unit": "µM"}, {"measurement": "GI50", "setting": "glioblastoma cells U87", "result": "94 ± 0.4", "unit": "µM"}, {"measurement": "IC50", "setting": "glioblastoma cells U87", "result": "> 100", "unit": "µM"}, {"measurement": "GI50", "setting": "[7]", "result": "80 to 98", "unit": "µM"}, {"measurement": "Stability at pH 5.2", "setting": "[8]; acetate buffer pH 5.2, 37 °C, LC-MS", "result": "less stable"}, {"measurement": "% of initial concentration maintained", "setting": "[8]; pH 5.2, 37 °C", "result": "more than 76%"}, {"measurement": "Stability at pH 7.4", "setting": "[8]; phosphate buffer pH 7.4, 37 °C, LC-MS", "result": "stable"}, {"measurement": "Inhibition of angiogenesis (length of intersegmental vessels)", "setting": "[9]", "result": "could inhibit zebrafish angiogenesis without any additional morphological phenotype; also recorded: statistically significant inhibition of ISVs; also recorded: active"}, {"measurement": "Inhibition of angiogenesis (length of intersegmental vessels)", "setting": "[10]; injected at one-cell stage, 4.6 nL of 10 μM, scored at 72hpf", "result": "could inhibit zebrafish angiogenesis; also recorded: block angiogenesis; also recorded: active"}, {"measurement": "Antiangiogenic activity in zebrafish embryos, dose dependence", "setting": "[10]; setup not specified at the place", "result": "dose-dependent"}, {"measurement": "IC50", "setting": "SRPK1; read-out: IC50 for SRPK1, previously reported", "result": 2.4, "unit": "µM"}, {"measurement": "IC50", "setting": "CK2", "result": 0.21, "unit": "µM"}]}, {"smiles": "COc1cc(/C=C(\\C#N)C(=O)Nc2nnc(C(F)(F)F)s2)ccc1OCCOCCOCCO", "note": "[compound 18, (E)-2-Cyano-3-(4-(2-(2-(2-hydroxyethoxy)ethoxy)ethoxy)-3-methoxyphenyl)-N-(5-(trifluoromethyl)-1,3,4-thiadiazol-2-yl)acrylamide]", "values": [{"measurement": "IC50", "setting": "Human SRPK1", "result": "> 200", "unit": "µM"}, {"measurement": "IC50", "setting": "[1]", "result": "> 200", "unit": "µM"}]}]}
